{"source": "ChEMBL document CHEMBL1126891", "about": "(J Med Chem, 1993)", "key": {"[1]": {"tested_on": "MRC5", "experiment": "Inhibitory concentration against VZV in MRC5 cells", "format": "functional, cell-based", "settings": "Homo sapiens"}, "[2]": {"tested_on": "MRC5", "experiment": "Inhibitory concentration against human cytomegalovirus (HCMV1) in MRC5 cells", "format": "functional, cell-based"}, "[3]": {"tested_on": "Vero", "experiment": "Cytotoxicity against vero cells", "format": "cell-based", "settings": "Chlorocebus sabaeus"}, "[4]": {"tested_on": "Vero", "experiment": "Inhibitory concentration against HSV-1 in vero cells", "format": "functional, cell-based", "settings": "Chlorocebus sabaeus"}, "[5]": {"tested_on": "Vero", "experiment": "Inhibitory concentration against HSV-2 in vero cells", "format": "functional, cell-based", "settings": "Chlorocebus sabaeus", "method_in_brief": "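HSV-2 plaque reduction assay in Vero cells; the value is reported as IC50 in µM.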"}, "[6]": {"tested_on": "Human alphaherpesvirus 2", "experiment": "Inhibitory activity against Herpes simplex virus 2 in vero cells at 100 uM", "format": "functional", "settings": "Human alphaherpesvirus 2, Vero"}, "[7]": {"target": "T1, DNA polymerase alpha catalytic subunit (Homo sapiens, UniProt P09884)", "T1 sequence (P09884 whole entry)": "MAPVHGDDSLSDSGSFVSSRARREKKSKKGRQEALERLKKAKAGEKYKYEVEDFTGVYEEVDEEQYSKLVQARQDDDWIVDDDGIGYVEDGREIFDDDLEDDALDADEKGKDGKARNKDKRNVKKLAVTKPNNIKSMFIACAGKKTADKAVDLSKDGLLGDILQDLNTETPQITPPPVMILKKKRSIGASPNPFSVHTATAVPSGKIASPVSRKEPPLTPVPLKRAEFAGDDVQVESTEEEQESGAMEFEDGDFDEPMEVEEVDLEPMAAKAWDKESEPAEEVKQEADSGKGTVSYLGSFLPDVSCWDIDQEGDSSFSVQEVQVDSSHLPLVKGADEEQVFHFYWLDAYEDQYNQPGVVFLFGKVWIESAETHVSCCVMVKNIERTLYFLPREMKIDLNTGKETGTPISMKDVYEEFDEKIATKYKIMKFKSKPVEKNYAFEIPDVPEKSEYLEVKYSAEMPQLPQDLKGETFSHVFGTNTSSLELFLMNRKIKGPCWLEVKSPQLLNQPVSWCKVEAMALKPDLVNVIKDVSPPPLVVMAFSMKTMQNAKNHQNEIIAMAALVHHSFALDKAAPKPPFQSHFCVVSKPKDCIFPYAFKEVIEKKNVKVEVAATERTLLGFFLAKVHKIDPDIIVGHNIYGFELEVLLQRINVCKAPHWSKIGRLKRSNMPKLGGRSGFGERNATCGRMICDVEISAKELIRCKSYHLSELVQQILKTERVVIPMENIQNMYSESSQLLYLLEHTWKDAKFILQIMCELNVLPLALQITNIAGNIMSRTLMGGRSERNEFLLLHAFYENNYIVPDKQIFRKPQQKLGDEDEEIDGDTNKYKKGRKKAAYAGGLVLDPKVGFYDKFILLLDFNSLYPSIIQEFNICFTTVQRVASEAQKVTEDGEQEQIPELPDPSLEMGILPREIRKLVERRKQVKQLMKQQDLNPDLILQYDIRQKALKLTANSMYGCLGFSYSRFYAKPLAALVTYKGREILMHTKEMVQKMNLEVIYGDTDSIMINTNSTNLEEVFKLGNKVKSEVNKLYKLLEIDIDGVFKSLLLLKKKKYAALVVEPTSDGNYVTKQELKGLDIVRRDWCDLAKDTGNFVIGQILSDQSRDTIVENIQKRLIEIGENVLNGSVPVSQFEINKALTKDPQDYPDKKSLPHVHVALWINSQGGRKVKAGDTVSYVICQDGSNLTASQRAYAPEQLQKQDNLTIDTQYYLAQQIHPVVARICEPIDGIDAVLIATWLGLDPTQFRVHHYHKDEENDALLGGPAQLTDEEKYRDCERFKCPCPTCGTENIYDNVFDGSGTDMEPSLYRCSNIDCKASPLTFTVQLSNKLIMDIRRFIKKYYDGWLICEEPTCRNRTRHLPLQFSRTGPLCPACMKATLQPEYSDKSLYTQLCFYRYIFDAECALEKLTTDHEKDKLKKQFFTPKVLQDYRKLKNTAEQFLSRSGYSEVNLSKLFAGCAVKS", "experiment": "Effective concentration against DNA polymerase alpha", "format": "single protein", "method_in_brief": "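DNA polymerase α enzyme assay using activated calf thymus DNA as template, with no NaCl or KCl added.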"}, "[8]": {"experiment": "Toxicity observed in vero cells", "format": "cell-based", "settings": "Chlorocebus sabaeus"}, "[9]": {"target": "T1, DNA polymerase alpha catalytic subunit", "experiment": "Percent inhibition of DNA polymerase alpha at 100 uM"}, "[10]": {"tested_on": "Nucleic Acid", "experiment": "Effective concentration against DNA polymerase of Herpes simplex virus 2 (HSV-2)", "format": "nucleic-acid assay, Human alphaherpesvirus 2"}}, "data": [{"smiles": "COc1cc2c(cc1CO)CC[C@H]1[C@](C)(CO)[C@@H](O)CC[C@]21C", "values": [{"measurement": "IC50", "setting": "[1]", "result": "> 100", "unit": "µM"}, {"measurement": "IC50", "setting": "[2]", "result": "> 100", "unit": "µM"}, {"measurement": "IC50", "setting": "[3]", "result": "> 500", "unit": "µM"}, {"measurement": "IC50", "setting": "[4]", "result": "> 100", "unit": "µM"}, {"measurement": "IC50", "setting": "[5]", "result": "> 100", "unit": "µM"}]}, {"smiles": "COC(=O)[C@]1(C)CCC[C@]2(C)c3cc(OC)c(CO)cc3CC[C@@H]12", "values": [{"measurement": "inhibition at 100 µM", "setting": "[6]", "result": 100, "unit": "%"}]}, {"smiles": "C[C@@]1(CO)[C@H](O)CC[C@]2(C)C3=C[C@H](O)[C@H](CO)C[C@@H]3CC[C@@H]12", "values": [{"measurement": "inhibition at 100 µM", "setting": "[6]", "result": 0, "unit": "%"}]}, {"smiles": "COc1ccc2c(c1)[C@@]1(C)CCC[C@@](C)(N)[C@@H]1CC2", "values": [{"measurement": "EC50", "setting": "[7]", "result": 1, "unit": "µM"}, {"measurement": "inhibition at 100 µM", "setting": "[6]", "result": 100, "unit": "%"}]}, {"smiles": "C[C@@]1(CO)[C@@H](O)CC[C@]2(C)c3cc(O)c(CO)cc3CC[C@@H]12", "values": [{"measurement": "EC50", "setting": "[7]", "result": 7, "unit": "µM"}, {"measurement": "IC50", "setting": "[1]", "result": "> 100", "unit": "µM"}, {"measurement": "IC50", "setting": "[2]", "result": "> 100", "unit": "µM"}, {"measurement": "IC50", "setting": "[3]", "result": "> 500", "unit": "µM"}, {"measurement": "IC50", "setting": "[4]", "result": 198, "unit": "µM"}, {"measurement": "IC50", "setting": "[5]", "result": "> 100", "unit": "µM"}, {"measurement": "inhibition at 100 µM", "setting": "[6]", "result": 19, "unit": "%"}]}, {"smiles": "COc1cc2c(cc1CO)CC[C@H]1[C@](C)(CO)CCC[C@]21C", "values": [{"measurement": "inhibition", "setting": "[8]", "result": 100, "unit": "%"}, {"measurement": "inhibition", "setting": "[9]", "result": 3, "unit": "%"}]}, {"smiles": "COc1ccc2c(c1)[C@@]1(C)CCC[C@@](C)(C(=O)O)[C@@H]1CC2", "values": [{"measurement": "inhibition at 100 µM", "setting": "[6]", "result": 31, "unit": "%"}, {"measurement": "inhibition", "setting": "[9]", "result": 4, "unit": "%"}]}, {"smiles": "COc1ccc2c(c1)[C@@]1(C)CC[C@@H](O)[C@@](C)(CO)[C@@H]1CC2", "values": [{"measurement": "inhibition at 100 µM", "setting": "[6]", "result": 36, "unit": "%"}]}, {"smiles": "C[C@@]1(C(=O)O)CCC[C@]2(C)c3cc(O)c(C=O)cc3CC[C@@H]12", "values": [{"measurement": "EC50", "setting": "[7]", "result": 5, "unit": "µM"}, {"measurement": "inhibition at 100 µM", "setting": "[6]", "result": 0, "unit": "%"}]}, {"smiles": "COc1cc2c(cc1CO)CC[C@H]1[C@](C)(C(=O)O)CCC[C@]21C", "values": [{"measurement": "inhibition at 100 µM", "setting": "[6]", "result": 13, "unit": "%"}]}, {"smiles": "C[C@@]1(C(=O)O)CCC[C@]2(C)c3cc(O)c(CO)cc3CC[C@@H]12", "values": [{"measurement": "inhibition at 100 µM", "setting": "[6]", "result": 15, "unit": "%"}]}, {"smiles": "COC(=O)[C@]1(C)CCC[C@]2(C)c3cc(OC)c(C=O)cc3CC[C@@H]12", "values": [{"measurement": "inhibition", "setting": "[8]", "result": 100, "unit": "%"}]}, {"smiles": "C[C@@]1(CO)[C@@H](O)CC[C@@]2(C)c3cc(O)c(CO)cc3CC[C@@H]12", "values": [{"measurement": "IC50", "setting": "[1]", "result": "> 100", "unit": "µM"}, {"measurement": "IC50", "setting": "[2]", "result": "> 100", "unit": "µM"}, {"measurement": "IC50", "setting": "[3]", "result": "> 500", "unit": "µM"}, {"measurement": "IC50", "setting": "[4]", "result": "> 200", "unit": "µM"}, {"measurement": "IC50", "setting": "[5]", "result": "> 100", "unit": "µM"}]}, {"smiles": "C[C@@]1(CO)[C@H](O)CC[C@]2(C)c3cc(O)ccc3CC[C@@H]12", "values": [{"measurement": "EC50", "setting": "[7]", "result": 8, "unit": "µM"}, {"measurement": "inhibition at 100 µM", "setting": "[6]", "result": 25, "unit": "%"}]}, {"smiles": "C[C@@]1(CO)[C@H](O)CC[C@@]2(C)[C@H]1CC[C@H]1C[C@@H]3C[C@@]12CC[C@]3(O)CO", "note": "[APHIDICOLIN]", "values": [{"measurement": "EC50", "setting": "[10]", "result": 5, "unit": "µM"}]}, {"smiles": "C[C@@]1(CO)[C@@H](O)CC[C@]2(C)c3cc(O)ccc3CC[C@@H]12", "values": [{"measurement": "inhibition at 100 µM", "setting": "[6]", "result": 34, "unit": "%"}]}, {"smiles": "C[C@@]1(CO)[C@H](O)CC[C@]2(C)c3cc(O)c(CO)cc3CC[C@@H]12", "values": [{"measurement": "EC50", "setting": "[7]", "result": 4, "unit": "µM"}, {"measurement": "IC50", "setting": "[1]", "result": "> 100", "unit": "µM"}, {"measurement": "IC50", "setting": "[2]", "result": 76, "unit": "µM"}, {"measurement": "IC50", "setting": "[3]", "result": "> 500", "unit": "µM"}, {"measurement": "IC50", "setting": "[4]", "result": 133, "unit": "µM"}, {"measurement": "IC50", "setting": "[5]", "result": "> 100", "unit": "µM"}, {"measurement": "inhibition at 100 µM", "setting": "[6]", "result": 90, "unit": "%"}]}, {"smiles": "COc1ccc2c(c1)[C@@]1(C)CC[C@H](O)[C@@](C)(CO)[C@@H]1CC2", "values": [{"measurement": "inhibition at 100 µM", "setting": "[6]", "result": 10, "unit": "%"}]}, {"smiles": "C[C@@]1(CO)[C@H](O)CC[C@@]2(C)c3cc(O)c(CO)cc3CC[C@@H]12", "values": [{"measurement": "IC50", "setting": "[1]", "result": "> 100", "unit": "µM"}, {"measurement": "IC50", "setting": "[2]", "result": "> 100", "unit": "µM"}, {"measurement": "IC50", "setting": "[3]", "result": "> 500", "unit": "µM"}, {"measurement": "IC50", "setting": "[4]", "result": 222, "unit": "µM"}, {"measurement": "IC50", "setting": "[5]", "result": "> 100", "unit": "µM"}]}, {"smiles": "C[C@@]1(CO)CCC[C@]2(C)c3cc(O)c(CO)cc3CC[C@@H]12", "values": [{"measurement": "inhibition at 100 µM", "setting": "[6]", "result": 0, "unit": "%"}]}, {"smiles": "COc1cc2c(cc1CO)CC[C@H]1[C@](C)(CO)[C@H](O)CC[C@]21C", "values": [{"measurement": "IC50", "setting": "[1]", "result": "> 100", "unit": "µM"}, {"measurement": "IC50", "setting": "[2]", "result": "> 100", "unit": "µM"}, {"measurement": "IC50", "setting": "[3]", "result": "> 500", "unit": "µM"}, {"measurement": "IC50", "setting": "[4]", "result": "> 100", "unit": "µM"}, {"measurement": "IC50", "setting": "[5]", "result": "> 100", "unit": "µM"}]}]}
